The values that follow come from article PMC2233745 (The Journal of General Physiology, 2001).

Numbering of substitutions follows the chain as printed. Read-outs that look alike come from different tables or passages of the source. Ends that are not written are not given here.

Data set [1] deals with PDE activity in GH4C1 cells. Nature of the data set: Effect of PDE inhibitors on forskolin-induced Ca2+ influx in GH4C1 cells. As to conditions: Δ61–90/C460W/E583M channels, 10 μM forskolin, 1 μM nimodipine. The format is cell-based, rat.
The subject of data set [2] is PDE activity in HEK-293 cells. Description: Effects of PDE inhibitors on forskolin-induced Ca2+ influx in HEK-293 cells. The format is cell-based, human. As to conditions: C460W/E583M channels, 1 μM forskolin, IBMX 10 or 100 μM, RO-20-1724 10 μM.
Data set [3] relates to HEK-293 cells. Description: Equilibration of PDE inhibitors across the plasma membrane. The format is cell-based, human. The note with it: data not shown.
Data set [4] has as its target T1, WT rat olfactory CNG channel α subunit (Rattus norvegicus, UniProt Q00195).
T1 sequence (Q00195 1-664): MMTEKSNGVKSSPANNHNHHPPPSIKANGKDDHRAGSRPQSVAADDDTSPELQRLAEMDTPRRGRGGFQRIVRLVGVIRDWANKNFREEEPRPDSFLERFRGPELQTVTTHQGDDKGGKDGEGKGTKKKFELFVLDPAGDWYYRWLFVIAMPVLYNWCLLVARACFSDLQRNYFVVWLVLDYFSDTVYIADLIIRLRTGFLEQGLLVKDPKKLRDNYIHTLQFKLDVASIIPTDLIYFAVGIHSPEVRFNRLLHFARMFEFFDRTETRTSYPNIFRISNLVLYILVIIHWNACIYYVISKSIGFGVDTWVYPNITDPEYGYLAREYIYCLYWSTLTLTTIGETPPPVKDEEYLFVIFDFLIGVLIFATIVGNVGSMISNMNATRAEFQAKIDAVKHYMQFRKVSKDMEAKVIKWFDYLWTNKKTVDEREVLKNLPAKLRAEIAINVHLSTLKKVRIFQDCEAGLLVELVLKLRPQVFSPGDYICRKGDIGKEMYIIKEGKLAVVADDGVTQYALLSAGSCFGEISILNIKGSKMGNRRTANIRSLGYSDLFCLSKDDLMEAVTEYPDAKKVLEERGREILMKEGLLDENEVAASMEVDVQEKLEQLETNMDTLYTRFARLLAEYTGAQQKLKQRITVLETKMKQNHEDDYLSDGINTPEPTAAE
Nature of the data set: Excised inside-out patch recording, WT CNG channel. The format is biochemical. As to conditions: for N (Hill coefficient): mean ± SD of three experiments.

For data set [5], the target named is T2, Δ61–90/C460W/E583M rat olfactory CNG channel (Rattus norvegicus, UniProt Q00195, C460W/DEL61-90/E583M).
T2 sequence (Q00195 with tags, fused parts or gaps DEL61-90/C460W/E583M): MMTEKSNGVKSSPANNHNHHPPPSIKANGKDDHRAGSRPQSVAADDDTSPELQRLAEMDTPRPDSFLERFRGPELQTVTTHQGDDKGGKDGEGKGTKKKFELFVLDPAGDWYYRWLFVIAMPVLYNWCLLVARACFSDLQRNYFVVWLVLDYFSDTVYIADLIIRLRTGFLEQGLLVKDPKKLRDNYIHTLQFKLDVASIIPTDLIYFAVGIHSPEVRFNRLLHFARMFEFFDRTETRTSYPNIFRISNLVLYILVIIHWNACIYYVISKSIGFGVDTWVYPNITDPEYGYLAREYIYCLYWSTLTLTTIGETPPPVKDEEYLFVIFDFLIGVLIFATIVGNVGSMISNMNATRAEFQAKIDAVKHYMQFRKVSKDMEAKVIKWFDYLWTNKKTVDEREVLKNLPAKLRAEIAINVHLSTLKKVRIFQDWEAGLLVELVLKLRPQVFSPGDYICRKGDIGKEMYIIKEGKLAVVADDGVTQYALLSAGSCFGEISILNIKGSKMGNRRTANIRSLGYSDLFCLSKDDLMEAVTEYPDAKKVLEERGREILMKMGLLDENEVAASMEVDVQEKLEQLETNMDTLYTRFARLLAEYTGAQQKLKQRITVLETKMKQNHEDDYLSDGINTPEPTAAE
Description: Excised inside-out patch recording, Δ61–90/C460W/E583M CNG channel. The format is biochemical. The note with it: Δ61-90/C460W/E583M channel, mean ± SD of three experiments; for EC50: read-out: K1/2 (concentration that gives half-maximal current).

The target in data set [6] is T3, C460W/E583M rat olfactory CNG channel (Rattus norvegicus, UniProt Q00195, C460W/E583M).
T3 sequence (Q00195 1-664 C460W/E583M): T1 sequence (Q00195 1-664) with C460W, E583M
Nature of the data set: Excised inside-out patch recording, C460W/E583M CNG channel. It is filed as biochemical. The note with it: for N (Hill coefficient): mean ± SD of three experiments.

For data set [7], the target named is T4, E583M rat olfactory CNG channel (Rattus norvegicus, UniProt Q00195, E583M).
T4 sequence (Q00195 1-664 E583M): T1 sequence (Q00195 1-664) with E583M
Description: Excised inside-out patch recording, E583M CNG channel. The format is biochemical. The note with it: for N (Hill coefficient): mean ± SD of three experiments.

In data set [8] the test system is GH4C1 cells expressing C460W/E583M channels. Nature of the data set: AC activator-induced Ca2+ influx in GH4C1 cells expressing C460W/E583M channels. The format is cell-based, rat. As to conditions: after vehicle or 100 μM IBMX. The procedure, abridged:
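Rat GH4C1 cells kept in Ham's F-10 (15% horse serum, 2.5% FBS, pH 6.8, 37°C), adenovirus-infected (MOI 50), assayed within 12 h of harvest at 48 h post-infection. Loaded 70 min with 4 μM fura-2/AM at room temperature, then washed. Read in pH 7.4 saline (1 mM CaCl2) at ex 380/em 510 nm as ΔF/F0. Nimodipine 1 μM at time zero; IBMX/vehicle at 60 s; agonist afterwards.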

The test system of data set [9] is HEK-293 cells expressing CNG channels. Nature of the data set: Forskolin-induced Ca2+ influx through expressed CNG channels in HEK-293 cells. It is filed as cell-based, human. As to conditions: for forskolin concentration at which delay and rate of Ca2+ influx saturate: 100 μM IBMX. The procedure, abridged: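 HEK-293 cells were infected with channel-encoding adenovirus (MOI 10) and detached at 24 h with PBS/0.03% EDTA. They were loaded at room temperature for 30–40 min with 4 μM fura-2/AM and 0.02% pluronic F-127, then resuspended in HEPES-buffered saline with 1 mM CaCl2, pH 7.4, and stirred in a cuvette. 100 μM IBMX was added at 0 s and forskolin at 180 s. ΔF/F0 was read at ex 380/em 510 nm; n = 4 batches.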

For data set [10], the system named is HEK-293 and C6–2B glioma cells. The note with it: ref Rich et al. 2000, cited from earlier work.
For data set [11], the system named is voltage-gated Ca2+ channels. Nature of the data set: Block of Ca2+ influx through voltage-gated Ca2+ channels in GH4C1 cells. It is filed as cell-based, rat. As to conditions: 1 μM nimodipine, membrane depolarization in 24 mM external KCl, data not shown.
[12] abbreviates: read-out: K1/2 (concentration that gives half-maximal current), +50 mV, mean ± SD of three experiments.
Setting [13] is: read-out: K1/2 (concentration that gives half-maximal current), −50 mV, mean ± SD of three experiments.
Where [14] appears, read: read-out: K1/2, +50 mV, experiment shown in Fig. 2.

For the molecule `COCc1nc2c([nH]1)c(=O)n(C)c(=O)n2CC(C)C` [8-methoxymethyl-IBMX], the “effect on PDE activity / forskolin-induced Ca2+ influx” value in data set [1] is reported as “significantly inhibited PDE activity”.
Regarding `CCOC(=O)c1cnc2c(cnn2CC)c1NN=C(C)C` [Etazolate], the “effect on forskolin-induced Ca2+ influx” value in data set [2] is “significantly increased the forskolin-induced Ca^2+ influx”.
`CCCCOc1cc(CC2CNC(=O)N2)ccc1OC` (stereo not drawn) [RO-20-1724, 4-(3-butoxy-4-methoxybenzyl)-2-imidazolidinone]: the “effect on forskolin-induced Ca2+ influx” value in data set [2] is given as “significant forskolin-induced Ca^2+ influx was observed”. The “effect on PDE activity / forskolin-induced Ca2+ influx” value in [1] is on record as “also inhibited PDE activity”. For the same molecule, the “time to complete equilibration across the plasma membrane” value in data set [3] is recorded as below 180 s.
Consider `COc1ccc(C2CNC(=O)C2)cc1OC1CCCC1` (stereo not drawn) [Rolipram], for which the “effect on forskolin-induced Ca2+ influx” value in data set [2] is given as “significantly increased the forskolin-induced Ca^2+ influx”. Also, the “effect on PDE activity / forskolin-induced Ca2+ influx” value in data set [1] is “also inhibited PDE activity”. Besides, the “time to complete equilibration across the plasma membrane” value in data set [3] is below 180 s.
Turning to `Nc1nc2c(ncn2[C@@H]2O[C@@H]3COP(=O)(O)O[C@H]3[C@H]2O)c(=O)[nH]1` [cGMP], the “N (Hill coefficient)” value in data set [4] (+50 mV) came to 2.3 ± 0.1; in data set [4] (−50 mV), 2.5 ± 0.4; in data set [5] (+50 mV), 1.8 ± 0.2; in data set [5] (−50 mV), 2.6 ± 0.2; in [6] (+50 mV), 2.8 ± 0.3; in data set [6] (−50 mV), 2.7 ± 0.1. The entries for the “N (Hill coefficient)” value in data set [7] (+50 mV) and in data set [7] (−50 mV) were 2.4 ± 0.2 and 1.9 ± 0.2, respectively. Further, the EC50 in data set [4] (setting [12]) came out at 1.6 ± 0.1 µM; in data set [4] (setting [13]) it was 1.3 ± 0.4 µM; in data set [5] (+50 mV), 36 ± 4 µM; in data set [5] (−50 mV) it was 16 ± 1 µM; in [6] (setting [12]), 12 ± 2 µM; in [6] (setting [13]) it was 6.2 ± 1 µM. Moreover, the EC50 in [6] (setting [14]) amounted to 11 µM; in data set [7] (setting [12]) it was 28 ± 2 µM; in [7] (setting [13]), 32 ± 4 µM; in data set [7] (setting [14]), 25 µM.
As for `C=C[C@@]1(C)CC(=O)[C@]2(O)[C@@]3(C)[C@@H](O)CCC(C)(C)[C@@H]3[C@H](O)[C@H](OC(C)=O)[C@@]2(C)O1` [forskolin], the “cAMP accumulation and Ca2+ influx after addition” value in data set [8] (10 μM forskolin) was “caused additional cAMP accumulation and Ca^2+ influx”. In addition, the “forskolin concentration at which delay and rate of Ca2+ influx saturate” value was 5 µM in [9] (HEK-293 cells expressing C460W/E583M channel), 20 µM in data set [9] (HEK-293 cells expressing E583M channel), above 50 µM in data set [9] (HEK-293 cells expressing WT channel) and 20 µM in data set [9] (HEK-293 cells expressing Δ61–90/C460W/E583M channel). Also, the “forskolin-induced increase in cAMP concentration measured using CNG channels” value in data set [10] (local cAMP near the plasma membrane) is above 25 µM. For the same molecule, the “forskolin-induced increase in cAMP concentration averaged throughout the accessible cell volume” value in [10] was 1 to 2 µM.
`COCCOC(=O)C1=C(C)NC(C)=C(C(=O)OC(C)C)C1c1cccc([N+](=O)[O-])c1` (stereo not drawn) [nimodipine]: the “effect on forskolin or pCPT-cGMP induced Ca2+ influx through CNG channels” value in data set [9] (1 μM nimodipine, HEK-293 cells, data not shown) is “did not alter”. For the same molecule, the “block of Ca2+ influx through voltage-gated Ca2+ channels” value in data set [11] was “sufficient to block Ca^2+ influx through voltage-gated Ca^2+ channels”.
“vasoactive intestinal peptide (HSDAVFTDNYTRLRKQMAVKKYLNSILN; ends and bridges not checked; UniProt P01282 125-152, looked up) [VIP]”: the “cAMP accumulation and Ca2+ influx after addition” value in data set [8] (100 nM VIP) was “caused additional cAMP accumulation and Ca^2+ influx”.
